Source: ChEMBL document CHEMBL1154340, “Biphenyls from Berberis koreana” (J Nat Prod, 2009)
pIC50: −log10 of the molar value.

Legend:
[1] = test system: HCT-15; assay: Cytotoxicity against human HCT15 cells by SRB assay; type: functional, cell-based
[2] = test system: A549; assay: Cytotoxicity against human A549 cells by SRB assay; type: functional, cell-based
[3] = test system: BV-2; assay: Antiinflammatory activity in mouse BV2 cells assessed as effect on LPS-stimulated nitrite accumulation after 24 hrs by Griess reagent method; type: functional, cell-based; conditions: BV-2, 24 h
Method in brief: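 Nitrite, the stable NO oxidation product, measured in culture supernatant by Griess reaction: 50 µL supernatant mixed with equal volume of reagent (1% sulfanilamide, 0.1% N-1-naphthylethylenediamine dihydrochloride in 5% phosphoric acid). Absorbance at 540 nm read after 10 min. Sodium nitrite standard used for quantitation. L-NMMA served as positive control. IC50 values reported.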

[4] = test system: SK-MEL-2; assay: Cytotoxicity against human SK-MEL-2 cells by SRB assay; type: functional, cell-based
[5] = test system: SK-OV-3; assay: Cytotoxicity against human SKOV3 cells by SRB assay; type: functional, cell-based
[6] = Cytotoxicity against mouse BV2 cells by MTT assay; type: cell-based; conditions: bv-2
Method in brief: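 Viability of the same cultures determined by MTT (3-[4,5-dimethylthiazol-2-yl]-2,5-diphenyltetrazolium bromide) assay.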

| pIC50 [3] | SMILES | pIC50 [1] | pIC50 [2] | pIC50 [4] | pIC50 [5] | Activity [6] |
| --- | --- | --- | --- | --- | --- | --- |
| 4.30 | COc1cc(-c2ccccc2O)cc(OC)c1OC | < 5.00 | < 5.00 | < 5.00 | < 5.00 | – |
| 4.49 | COc1cc(OC)cc(-c2ccccc2O)c1 | < 5.00 | < 5.00 | < 5.00 | < 5.00 | – |
| – | COc1cc(-c2ccccc2)cc(O)c1O | < 5.00 | < 5.00 | < 5.00 | < 5.00 | – |
| – | COc1cc(-c2ccccc2O)cc(OC)c1O | < 5.00 | < 5.00 | < 5.00 | < 5.00 | – |
| – | COc1cc2c(oc3cc(O)ccc32)c(OC)c1O | < 5.00 | < 5.00 | < 5.00 | < 5.00 | – |
| – | COc1cc2c(oc3cccc(O)c32)c(OC)c1O | < 5.00 | < 5.00 | < 5.00 | < 5.00 | – |
| 4.48 | COc1ccc2c(oc3c(OC)c(OC)c(O)cc32)c1O | < 5.00 | < 5.00 | < 5.00 | < 5.00 | – |
| – | COc1cc(OC)cc(-c2ccc(O)cc2)c1 | < 5.00 | < 5.00 | < 5.00 | < 5.00 | – |
| – | COc1cc(O)cc(-c2ccccc2)c1 | < 5.00 | < 5.00 | < 5.00 | < 5.00 | – |
| – | COc1cc(OC)cc(-c2ccccc2)c1 | < 5.00 | < 5.00 | < 5.00 | < 5.00 | – |
| – | COc1cc(-c2ccccc2)cc(OC)c1O [AUCUPARIN] | < 5.00 | < 5.00 | < 5.00 | < 5.00 | – |
| – | COc1cc(-c2ccccc2)cc(Oc2c(OC)cc([C@@H](O)[C@H](O)CO)cc2OC)c1O [BERBEKORIN A] | 5.15 | 5.09 | 5.36 | – | Toxic |
| – | COc1cc2c(oc3ccccc32)c(OC)c1O [ERIOBOFURAN] | < 5.00 | < 5.00 | < 5.00 | < 5.00 | – |
| 4.66 | COc1cc(-c2ccccc2)cc(OC)c1OC [METHOXY AUCUPARIN] | < 5.00 | < 5.00 | < 5.00 | < 5.00 | – |
